The record followed here is ChEMBL document CHEMBL1152928, “Ingol and ingenol diterpenes from the aerial parts of Euphorbia royleana and their antiangiogenic activities” (J Nat Prod, 2009).

A short description of experiment [1]: Antiangiogenic activity in zebrafish embryo assessed as inhibition of intersegmental vessels growth after 24 hours by alkaline phosphatase staining. Format: functional, tissue-based, Danio rerio. The method in brief: (§1)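 Embryos at 24 hpf randomly distributed into wells and exposed 24 h. Intersegmental vessels visualized by GFP labeling plus endogenous alkaline phosphatase staining. Activity derived from inhibition ratio of angiogenesis versus 0.1% DMSO vehicle control. PTK787 positive control.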

A short description of experiment [2]: Antiangiogenic activity in zebrafish embryo assessed as inhibition of intersegmental vessel growth at 3 ug/mL after 24 hours by alkaline phosphatase staining relative to control. Format: functional, Danio rerio. The method, boiled down: as §1
Experiment [3] is described as follows: Antiangiogenic activity in zebrafish embryo assessed as inhibition of intersegmental vessel growth at 10 ug/mL after 24 hours by alkaline phosphatase staining relative to control. Format: functional, Danio rerio. The method in brief:
as §1

The nature of experiment [4]: Antiangiogenic activity in zebrafish embryo assessed as inhibition of intersegmental vessel growth at 5 ug/mL after 24 hours by alkaline phosphatase staining relative to PTK787. It is filed as functional, Danio rerio.
Experiment [5] is described as follows: Antiangiogenic activity in zebrafish embryo assessed as inhibition of intersegmental vessel growth at 1 ug/mL after 24 hours by alkaline phosphatase staining relative to control. It is filed as functional, Danio rerio. The method, boiled down: as §1
The nature of experiment [6]: Antiangiogenic activity in zebrafish embryo assessed as inhibition of intersegmental vessel growth at 0.1 ug/mL after 24 hours by alkaline phosphatase staining relative to control. It is filed as functional, Danio rerio. The method in brief:
as §1

The term IC50 denotes the concentration that gives 50% inhibition. In the case of `C/C=C(\C)C(=O)O[C@@H]1/C(C)=C/[C@@]23O[C@@]2(C[C@H](C)[C@@H]3OC(=O)/C(C)=C/C)C(=O)[C@H](C)[C@@H](OC(C)=O)[C@@H]2[C@H]([C@@H]1OC(C)=O)C2(C)C`, in experiment [1], the IC50 was greater than 5 µg/mL. The “inhibition (INH)” value in experiment [2] was determined as 5.8%; in experiment [3] it was 5%; in experiment [4], 5.8%.

As to `CC(=O)O[C@H]1[C@H]2[C@@H]([C@H](OC(C)=O)[C@@H](C)C(=O)[C@@]34C[C@H](C)[C@H](OC(C)=O)[C@]3(/C=C(\C)[C@H]1OC(=O)c1ccccc1)O4)C2(C)C`, in experiment [1], the IC50 is greater than 5 µg/mL.

Consider `C/C=C(\C)C(=O)O[C@H]1[C@H]2[C@@H]([C@H](OC(C)=O)[C@@H](C)C(=O)[C@@]34C[C@H](C)[C@H](OC(=O)/C(C)=C/C)[C@]3(/C=C(\C)[C@H]1OC(=O)c1ccccc1)O4)C2(C)C`, for which the IC50 in experiment [1] is greater than 5 µg/mL. In addition, the results for the “inhibition (INH)” value in experiment [2], in experiment [3] and in experiment [4] were 4.7%, 12.2% and 1.1%, respectively.

`CC(=O)O[C@H]1[C@@H]2[C@H]([C@H](OC(=O)c3ccccc3)[C@H](O)/C(C)=C/[C@@]34O[C@@]3(C[C@@H](C)[C@@H]4OC(=O)c3ccccc3)C(=O)[C@@H]1C)C2(C)C`: in experiment [1], the IC50 is greater than 5 µg/mL. The “inhibition (INH)” value was found to be 1.1% in experiment [5], 1.8% in experiment [2] and 3.6% in experiment [3].

On to `CC(=O)O[C@H]1[C@H]2[C@@H]([C@H](OC(C)=O)[C@@H](C)C(=O)[C@@]34C[C@H](C)[C@H](OC(=O)c5ccccc5)[C@]3(/C=C(\C)[C@H]1OC(=O)c1ccccc1)O4)C2(C)C`, for which, in experiment [1], the half-maximal inhibitory concentration (IC50) is greater than 5 µg/mL. Further, the “inhibition (INH)” value in experiment [5], in experiment [2] and in experiment [3] was 1.8% each time.

For the molecule `C/C=C(\C)C(=O)O[C@H]1[C@H]2[C@@H]([C@H](OC(C)=O)[C@@H](C)C(=O)[C@@]34C[C@@H](C)[C@H](OC(=O)c5ccccc5)[C@]3(/C=C(\C)[C@H]1O)O4)C2(C)C`, the IC50 in experiment [1] was greater than 5 µg/mL. Further, the “inhibition (INH)” value was determined as 5.4% in experiment [5], 1.1% in experiment [2] and 0% in experiment [3].

Consider `CC(=O)O[C@H]1[C@@H]2[C@H]([C@H](OC(=O)c3ccccc3)[C@H](O)/C(C)=C/[C@@]34O[C@@]3(C[C@H](C)[C@@H]4OC(=O)c3ccccc3)C(=O)[C@@H]1C)C2(C)C`, for which the half-maximal inhibitory concentration (IC50) in experiment [1] is greater than 5 µg/mL. In addition, the “inhibition (INH)” value was found to be 0% in experiment [5], 2.1% in experiment [2] and 0% in experiment [3].

For `C/C=C(\C)C(=O)O[C@H]1[C@H]2[C@@H]([C@H](OC(C)=O)[C@@H](C)C(=O)[C@@]34C[C@H](C)[C@H](OC(=O)/C(C)=C/C)[C@]3(/C=C(\C)[C@H]1O)O4)C2(C)C`, the IC50 in experiment [1] was greater than 5 µg/mL. Further, the “inhibition (INH)” value in experiment [5] is reported as 2.9%; in experiment [2] it was 3.6%; in experiment [3], 4.7%.

In the case of `C/C=C(\C)C(=O)O[C@H]1[C@H]2[C@@H]([C@H](OC(C)=O)[C@@H](C)C(=O)[C@@]34C[C@H](C)[C@H](OC(=O)c5ccccc5)[C@]3(/C=C(\C)[C@H]1O)O4)C2(C)C`, the IC50 in experiment [1] is greater than 5 µg/mL. The “inhibition (INH)” value turned out to be 5.4% in experiment [2], 3.2% in experiment [3] and 0% in experiment [4].

For `C/C=C(\C)C(=O)O[C@H]1[C@@H](C)C[C@@]23O[C@@]12/C=C(\C)[C@@H](O)[C@@H](OC(=O)c1ccccc1)[C@H]1[C@@H]([C@H](OC(C)=O)[C@@H](C)C3=O)C1(C)C`, the IC50 in experiment [1] is greater than 5 µg/mL. The “inhibition (INH)” value is recorded as 4.7% in experiment [5], 3.6% in experiment [2] and 4.7% in experiment [3].

For `Clc1ccc(Nc2nnc(Cc3ccncc3)c3ccccc23)cc1.O=C(O)CCC(=O)O`, in experiment [1], the IC50 came to 0.15 µg/mL. In addition, the results for the “inhibition (INH)” value in experiment [5], in experiment [3] and in experiment [6] were 95.5%, 100% and 34.6%, respectively.
